Activity calls are given as the source filed them. The calls are words filed in the database; no cut-off is given here.
Assays:
BE(2)-C = assay: (§1) Growth inhibition of human BE(2)-C cells after 72 hrs by MTT assay; format: functional
Outline: (§2)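 Cells kept in DMEM with 10% FBS, glutamine, penicillin/streptomycin at 37 °C, 5% CO2; plated in duplicate at 2500–4000 cells/well, dosed 24 h later during log growth. After 72 h drug exposure, MTT read at 540 nm. […] Assays in triplicate, standard error reported.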

DU-145 = assay: Growth inhibition of human DU145 cells after 72 hrs by MTT assay; format: functional; settings: for GI50: DU-145, 72 h; outline: as §2
MIA = assay: (§3) Growth inhibition of human MIA cells after 72 hrs by MTT assay; format: functional; outline: as §2
HT-29 = assay: Growth inhibition of human HT-29 cells after 72 hrs by MTT assay; format: functional; settings: for GI50: HT-29, 72 h; outline: as §2
SJ-G2 = assay: (§4) Growth inhibition of human SJ-G2 cells after 72 hrs by MTT assay; format: functional; outline: as §2
A2780 = assay: Growth inhibition of human A2780 cells after 72 hrs by MTT assay; format: functional; settings: for GI50: A2780, 72 h; outline: as §2
U-87MG ATCC = assay: (§5) Growth inhibition of human U87 cells after 72 hrs by MTT assay; format: functional; outline: as §2
NCI-H460 = assay: (§6) Growth inhibition of human H460 cells after 72 hrs by MTT assay; format: functional; outline: as §2
MCF7 = assay: Growth inhibition of human MCF7 cells after 72 hrs by MTT assay; format: functional; settings: for GI50: MCF7, 72 h; outline: as §2
A-431 = assay: Growth inhibition of human A431 cells after 72 hrs by MTT assay; format: functional; settings: for GI50: A-431, 72 h; outline: as §2
[1] = as §1; format: functional; outline: as §2
[2] = as §3; format: functional; outline: as §2
[3] = as §4; format: functional; settings: SJ-G2, 72 h; outline: as §2
[4] = (§7) Growth inhibition of mouse SMA cells after 72 hrs by MTT assay; format: functional; outline: as §2
[5] = as §5; format: functional, U-87MG ATCC; settings: U-87 MG; outline: as §2
[6] = as §6; format: functional; settings: NCI-H460, 72 h; outline: as §2
P338 = assay: Growth inhibition of mouse […] cells; format: functional, cell-based
SMA = assay: as §7; format: functional; outline: as §2

Row | GI50 (DU-145) [µM] | GI50 (HT-29) [µM] | GI50 (A2780) [µM] | Structure (SMILES) | growth inhibition (GI) (BE(2)-C) | growth inhibition (GI) (DU-145) | growth inhibition (GI) (MIA) | growth inhibition (GI) (HT-29) | growth inhibition (GI) (SJ-G2) | growth inhibition (GI) (A2780) | growth inhibition (GI) (U-87MG ATCC) | growth inhibition (GI) (NCI-H460) | growth inhibition (GI) (MCF7) | growth inhibition (GI) (A-431) | GI50 [1] [µM] | GI50 [2] [µM] | GI50 [3] [µM] | GI50 [4] [µM] | GI50 [5] [µM] | GI50 [6] [µM] | growth inhibition (GI) (SMA) | also measured
1 |  |  |  | CCCCCCc1cc2c(C)cc3c(c2oc1=O)C(=O)c1c(OC(C)C)cccc1C3=O | Active | Active | Active | Active | Active | Active | Active | Active | Active | Active |  |  |  |  |  |  |  | 
2 | 0.84 | 2 | 0.29 | Cc1cc2c(c3oc(C4(C)CO4)cc(=O)c13)C(=O)c1c(O)cccc1C2=O (racemic) |  |  |  |  |  |  |  |  |  |  | 0.17 | 0.9 | 0.8 | 0.16 | 0.99 | 2.1 |  | GI50 (MCF7): 1.3 µM; IC50 (P338): 0.001 µM; GI50 (A-431): 0.95 µM
3 |  |  |  | CCCCCCc1cc2c(C)cc3c(c2oc1=O)C(=O)c1c(O)cccc1C3=O | Active | Active | Active | Active | Active | Active | Active | Active | Active | Active |  |  |  |  |  |  | Active | 
4 |  |  |  | CCCCCCc1cc(=O)c2c(C)cc3c(c2o1)C(=O)c1c(O)cccc1C3=O | Active | Active | Active | Active | Active | Active | Active | Active | Active | Active |  |  |  |  |  |  |  | 
5 |  |  |  | Cc1cc2c(c3oc(-c4ccccc4)cc13)C(=O)c1c(O)cccc1C2=O | Active |  | Active | Active |  | Active | Active | Active | Active | Active |  |  |  |  |  |  | Active | 
6 |  |  |  | CCCc1cc2c(C)cc3c(c2o1)C(=O)c1c(OC(C)C)cccc1C3=O | Active | Active | Active | Active | Active | Active | Active | Active | Active | Active |  |  |  |  |  |  | Active | 
7 |  |  |  | CCCc1cc2c(C)cc3c(c2oc1=O)C(=O)c1c(OC(C)C)cccc1C3=O | Active | Active | Active | Active | Active | Active | Active | Active | Active | Active |  |  |  |  |  |  | Active | 
8 |  |  |  | CCC(C)(OCc1ccccc1)c1cc2c(C)cc3c(c2oc1=O)C(=O)c1c(OC(C)C)cccc1C3=O (stereo not drawn) | Active | Active | Active | Active | Active | Active | Active | Active | Active | Active |  |  |  |  |  |  | Active | 
9 |  |  |  | CCCCCCc1cc2c(C)cc3c(c2o1)C(=O)c1c(OC(C)C)cccc1C3=O | Active | Active | Active | Active | Active | Active | Active | Active | Active | Active |  |  |  |  |  |  | Active | 
10 |  |  |  | Cc1cc2c(c3oc(=O)c(-c4ccccc4)cc13)C(=O)c1c(OC(C)C)cccc1C2=O | Active | Active | Active | Active | Active | Active | Active | Active | Active | Active |  |  |  |  |  |  | Active | 
11 | 0.85 | 0.88 | 2.3 | CCCCCC(=O)c1cc2c(C)cc3c(c2o1)C(=O)c1c(OC(C)C)cccc1C3=O |  |  |  |  |  |  |  |  |  |  | 0.75 | 1.1 | 4.2 | 1.8 | 4.2 | 6.8 |  | GI50 (MCF7): 2 µM; GI50 (A-431): 1.4 µM
12 |  |  |  | Cc1cc2c(c3oc(C(=O)c4ccccc4)cc13)C(=O)c1c(O)cccc1C2=O | Active |  | Active | Active |  | Active | Active | Active | Active | Active |  |  |  |  |  |  | Active | 
13 |  |  |  | Cc1cc2c(c3oc(-c4ccccc4)cc(=O)c13)C(=O)c1c(O)cccc1C2=O | Active | Active | Active | Active |  | Active | Active | Active | Active | Active |  |  |  |  |  |  | Active | 
14 | 1.9 | 4.8 | 5.8 | CCc1cc(=O)c2c(C)cc3c(c2o1)C(=O)c1c(OC(C)C)cccc1C3=O |  |  |  |  |  |  |  |  |  |  | 2.2 | 3.4 | 16 | 3.9 | 8.7 | 6.9 |  | GI50 (MCF7): 4.3 µM; GI50 (A-431): 5.7 µM
15 | 24 | 24 | 12 | Cc1cc2c(c3oc(=O)cc(CCCCl)c13)C(=O)c1c(OC(C)C)cccc1C2=O |  |  |  |  |  |  |  |  |  |  | 27 | 17 | 27 | 16 | 12 | 25 |  | GI50 (MCF7): 8.8 µM; GI50 (A-431): 12 µM
16 | 11 | 18 | 9.5 | CCCCc1cc(=O)oc2c3c(cc(C)c12)C(=O)c1cccc(OC(C)C)c1C3=O |  |  |  |  |  |  |  |  |  |  | 13 | 13 | 13 | 12 | 14 | 19 |  | GI50 (MCF7): 15 µM; GI50 (A-431): 20 µM
17 | 5.3 | 5.5 | 6.4 | CCCc1cc(=O)c2c(C)cc3c(c2o1)C(=O)c1c(OC)cccc1C3=O |  |  |  |  |  |  |  |  |  |  | 6.1 | 7.1 | 5.3 | 6 | 6.4 | 5.3 |  | GI50 (MCF7): 6.4 µM; GI50 (A-431): 6.6 µM
18 |  |  |  | Cc1cc2c(c3oc(=O)c(CCCC#N)cc13)C(=O)c1c(OC(C)C)cccc1C2=O | Active | Active | Active | Active | Active | Active | Active | Active | Active | Active |  |  |  |  |  |  | Active | 
19 | 27 | 11 | 13 | Cc1cc2c(c3oc(=O)c([Si](C)(C)C)cc13)C(=O)c1c(OC(C)C)cccc1C2=O |  |  |  |  |  |  |  |  |  |  | 28 | 11 | 14 | 11 | 19 | 21 |  | GI50 (MCF7): 13 µM; GI50 (A-431): 19 µM
20 |  |  |  | Cc1cc2c(c3oc(-c4ccccc4)cc13)C(=O)c1c(OC(C)C)cccc1C2=O | Active |  | Active | Active |  | Active | Active | Active | Active | Active |  |  |  |  |  |  | Active | 
21 |  |  |  | CCCCc1cc2c(C)cc3c(c2oc1=O)C(=O)c1c(OC(C)C)cccc1C3=O | Active | Active | Active | Active | Active | Active | Active | Active | Active | Active |  |  |  |  |  |  | Active | 

From ChEMBL document CHEMBL3596100, “The synthesis and biological activity of novel anthracenone-pyranones and anthracenone-furans” (Bioorg Med Chem, 2015)
